# DAGLB inh = blocks human DAGLB lipase activity. Q8NCG7. HEK293T DAGLB membrane lysate, EnzChek fluorogenic substrate. inhibition, % at 5.17 µM. hit rate 0.059% among 340,000; in the data active = inhibition above about 34%;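 note: 0% = enzyme with vehicle and 100% = wells lacking enzyme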
# Target sequence (Q8NCG7 whole entry, looked up): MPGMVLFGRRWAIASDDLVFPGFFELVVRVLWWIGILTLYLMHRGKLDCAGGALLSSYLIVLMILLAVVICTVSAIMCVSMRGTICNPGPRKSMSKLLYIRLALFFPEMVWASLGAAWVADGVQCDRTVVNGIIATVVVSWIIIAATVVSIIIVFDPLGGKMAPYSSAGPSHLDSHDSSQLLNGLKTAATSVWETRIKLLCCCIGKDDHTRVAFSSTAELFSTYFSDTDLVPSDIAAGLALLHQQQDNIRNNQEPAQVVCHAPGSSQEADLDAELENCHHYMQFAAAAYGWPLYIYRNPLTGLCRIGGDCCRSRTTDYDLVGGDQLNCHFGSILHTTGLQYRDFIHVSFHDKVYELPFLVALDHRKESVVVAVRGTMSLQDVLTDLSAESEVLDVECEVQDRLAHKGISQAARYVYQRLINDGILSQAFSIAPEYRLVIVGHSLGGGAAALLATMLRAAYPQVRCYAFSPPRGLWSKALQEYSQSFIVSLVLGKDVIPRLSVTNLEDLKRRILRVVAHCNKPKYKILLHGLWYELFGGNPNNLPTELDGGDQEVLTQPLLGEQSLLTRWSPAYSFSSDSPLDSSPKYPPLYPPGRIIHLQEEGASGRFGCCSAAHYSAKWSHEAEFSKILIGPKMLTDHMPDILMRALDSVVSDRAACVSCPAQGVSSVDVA
# SENP1 FRET inh = blocks the human SENP1 SUMO protease catalytic domain. Q9P0U3. inhibition, % at 10 µM. hit rate 0.21% among 360,000. recombinant SENP1 catalytic domain, CyPet-SUMO1-YPet FRET cleavage;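 active = inhibition at least 30% at 10 µM, raw YFP signal under a set limit, fluorescence ratio 0.5 to 1.5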;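 note: 0% = enzyme with DMSO and 100% = no enzyme wells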
#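 system = hSENP1 catalytic domain, recombinant | reagent = SFCypet-SUMO1-SFYpet substrate at 25 nM | doses = one dose per compound, 10 µM, 0.5% DMSO | incubation = enzyme reaction for 50 min at room temperature, dark | measured by = FRET, CFP and YFP emission | controls = no-enzyme low, enzyme-DMSO high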
# MIN6 prolif = inducers of beta-cell replication in MIN6 cells; MIN6 cells proliferation, ATPlite luminescence, 48 h; cells starved in 0.2% serum; 100% = growth in 10% serum; proliferation, % at 10 µM; hit rate 0.29% among 330,000;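 active = compounds whose signal lies at least 3.5 SD above the mean of all wells on their plate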;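 note: 0% = DMSO-treated cells in low-serum medium and 100% = 10% serum control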
# Myeloid diff 2 = promotes myeloid progenitor differentiation; ER-HoxA9 myeloid progenitors, lysozyme-GFP differentiation, flow cytometry; calls only at 10 µM; hit rate 1% among 360,000;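 active = normalized GFP-positive differentiation at or above the plate's own cutoff, the solvent-only control mean plus 3 SD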;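 note: cells exposed to compound for four days before flow analysis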
# NRP1-CendR mod = NRP-1/CendR interaction modulation | inhibition, % at 25 µM | FAM-RPARPAR peptide binding to NRP-1, fluorescence polarization | O14786 | AID 602438 | hit rate 0.85% among 360,000;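 active = inhibition or corrected inhibition above about 18%, plus a signal ratio from 0.5 to 1.5, limit read from the data, passing the limit was not always enough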
# MT1-MMP act inh = MT1-MMP (human) activation inhibition; P50281; HT1080 RFP-PRO-GFP cells, GFP/RFP ratio fluorescence, overnight; percent of plate control window, DMSO zero; GFP/RFP ratio change, % at 20 µM; hit rate 0.061% among 360,000; AID 651647;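 active = GFP/RFP ratio change of at least 30% with cell ATP level not reduced by more than half and red fluorescence within 50% of control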
#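 Test system: HT1080 RFP-PRO-GFP cells; Benchmarks: DMSO and RFP-L50D-GFP cell wells; Timing: cells overnight before dosing, compound overnight, 37 °C, 5% CO2; Compound: one 20 µM compound dose with 1% DMSO; Read-out: GFP/RFP fluorescence ratio.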
# Starred values were filed as active, the others as inactive; i = inactive; ? = inconclusive; . = no result shown; + = active, no number; ! = not confirmed by another sample. The list is not random: actives were taken first. Their share in the collection is about 2.4%.
SMILES,DAGLB inh,SENP1 FRET inh,MIN6 prolif,Myeloid diff 2,NRP1-CendR mod,MT1-MMP act inh
Nc1ccc2c3c(cccc13)CC2,-25.0,12.8,-3.2,+,-19.4,-184.5
C=C(C(=O)O)C1CCC2(C)CCCC(C)(O)C2C1 (stereo unspecified),0.3,4.2,1.3,i,-8.1,1.8
CCC(C)NC(=O)c1cc(Sc2nnc(C)s2)nc2ccccc12 (stereo unspecified),.,.,0.4,.,.,.
COc1ccc(N(Cc2cc3cccc(C)c3[nH]c2=O)S(=O)(=O)c2ccc(Cl)cc2)cc1,-0.4,-0.4,-4.7,?,10.9,-4.8
Cc1cc(/C=C2\NC(=S)N(C)C2=O)ccc1N1CCCC1,-105.4,-29.4,-2.2,+,134.4,-108.2
O=C(CCCCCNC(=O)N1CCn2c1nc1ccccc12)N[C@H](Cc1ccccc1)C(=O)O,-1.2,1.5,-0.4,i,-7.0,1.5
O=C(c1ccc(S(=O)(=O)N2CCOCC2)cc1)N(c1ccccn1)C1CCCCC1,-1.8,1.4,-3.5,i,1.9,-3.6
O=C(NCC(=O)N(CC1CCCO1)C(C(=O)NC1CCCC1)c1cccnc1)c1ccco1 (stereo unspecified),-0.1,0.2,0.4,i,-4.8,-0.3
OCC[C@H]1C[C@@H](O)[C@H](O)[C@]2(CCCc3ccccc3O2)O1,-2.5,0.1,2.8,i,0.2,2.7
Cc1ccc(C(=O)N[C@H](C(=O)Nc2sccc2C(N)=O)C(C)C)cc1,-0.3,-4.6,-2.0,+,3.2,4.1
CCc1ccc2nc(SCC(=O)N3CC(=O)Nc4ccccc43)c(C#N)cc2c1,1.2,31.8*,-6.4,+,-12.2,-58.0
Cc1onc(-c2ccccc2)c1C(=O)NCc1ccc(Cl)cc1,-1.7,0.9,-1.0,i,4.4,3.6
COc1cccc(CN2CCN(C(=O)C3CCC(=O)N(C4CCCC4)C3)CC2)c1 (stereo unspecified),0.0,3.1,-3.7,i,17.8,-5.4
CCOC(=O)/C=C1/N(C)c2ccccc2C1(C)C,-2.8,1.5,-2.2,i,1.7,3.4
COc1ccc(CCNC(=O)C2CC3Cn4c(nc5ccccc54)C3N2c2ccccc2)cc1 (stereo unspecified),-3.2,-6.9,-3.6,i,0.7,-5.4
Cc1cc(C)c2cccc(N)c2n1,0.4,-0.5,-2.8,i,6.9,-15.5
CN1C(=O)CC(c2cn(Cc3ccccc3)c3ccccc23)C1=O (stereo unspecified),-0.9,-59.1,-2.2,+,-63.8,-13.2
COc1ccc(S(=O)(=O)N2c3ccc(F)cc3CCC2C)cc1 (stereo unspecified),-3.6,1.1,-3.4,.,-3.1,12.6
CCn1cc(C(=O)N2CCN(C(=O)c3ccco3)CC2)c2cc(OC)c(OC)cc2c1=O,0.2,0.8,0.6,i,23.6*,7.9
CC(C)COC(=O)C(N)C(C(=O)OCC(C)C)c1ccccc1 (stereo unspecified),-17.2,1.8,4.4,i,29.7*,-1.4
O=C1CCCCN1CCC(=O)N1CCCC(N2CCN(c3cccc(Cl)c3)CC2)C1 (stereo unspecified),0.4,-1.1,1.5,i,25.3*,3.3
CC(C)(C)NC(=O)C(c1ccc(O)cc1)N(C(=O)CCC(=O)Nc1nccs1)c1cccc(F)c1 (stereo unspecified),-1.2,0.5,-2.6,i,9.4,-4.7
COc1ccc(CNC(=O)[C@@H]2CC=C[C@@H]3CCN(Cc4ccc(Cl)c(Cl)c4)C(=O)[C@@H]32)cc1,-2.8,1.7,-5.9,i,30.1*,2.8
O=C(N[C@@H](Cc1ccccc1)C(=O)OCc1ccccc1)c1nc[nH]c1C(=O)N1CCNCC1,0.6,1.1,-1.6,i,20.0,4.9
CSCc1cc(C(=O)NCCN2CCOCC2)c(N)s1,.,2.5,.,i,-37.1,3.6
SMILES,DAGLB inh,SENP1 FRET inh,MIN6 prolif,Myeloid diff 2,NRP1-CendR mod,MT1-MMP act inh
COc1ccc(CCN=C(N)NS(=O)(=O)c2cccs2)cc1OC,-0.3,2.8,1.5,i,20.0*,2.0
Cc1ccc(/C=C/C(=O)N2CCC(Cc3ccccc3)CC2)cc1,-16.3,2.7,0.0,i,4.2,3.1
CCOC(=O)c1c(O)cc(C)cc1Nc1ccccc1,-8.2,20.1,-1.6,i,-24.2,-0.2
O=C(CN(CC1CCCO1)C(=O)CCC(=O)Nc1nccs1)NCc1ccccc1 (stereo unspecified),-1.1,-0.3,-0.6,i,0.9,4.3
COc1ccc(C(O)c2nc(-c3ccc4ccccc4c3)cs2)cc1 (stereo unspecified),.,2.1,.,i,33.0*,-6.5
Cn1c(C(=O)N2CCCC(C(=O)NCCCSC3CCCCC3)C2)cc2sccc21 (stereo unspecified),0.5,-0.8,-4.2,i,-2.2,4.0
O=C(N/N=C/c1ccc(O)c2ncccc12)c1cccc(Br)c1,8.8,51.9*,-5.0,?,-1.8,-39.0
CC(C)(C)NC(=O)C(c1ccc(O)cc1)N(C(=O)CCC(=O)Nc1nccs1)c1ccccc1F (stereo unspecified),0.2,2.3,-2.4,i,29.0*,-6.5
CCCCn1cc([N+](=O)[O-])nc1C,-1.2,1.6,2.5,i,-11.4,2.8
COc1cccc(Nc2nc(C(N)Cc3ccc(F)cc3)cs2)n1 (stereo unspecified),.,-4.5,.,+,-4.0,-10.4
COc1ccc(CCNC(=O)Cc2cc(OC)c(OC)cc2Br)cc1OC,-2.1,0.5,-1.5,i,-2.1,-1.0
CC(C)Cn1c(N)c(C(=O)COC(=O)c2cc(-c3ccco3)nc3ccccc23)c(=O)n(C)c1=O,4.8,-29.2,-5.7,+,-88.3,-17.1
Cc1ccc(NC(=O)c2c(C)nn(-c3ccccc3)c2Cl)cc1,-10.8,0.3,1.6,i,-3.1,2.7
CC(C)(C)C(=O)Nc1ccc(N2CCN(C(=O)c3cccs3)CC2)cc1,-0.7,4.4,.,+,1.3,5.0
CCOC(=O)CN1C=C(c2ccc3ccccc3n2)C(C[N+](=O)[O-])c2ccccc21 (stereo unspecified),-14.9,-23.5,-6.2,+,128.1,-238.4
O=C(NNC1CC(=O)N(c2ccc(Br)cc2)C1=O)c1ccccn1 (stereo unspecified),2.9,2.8,-1.2,i,-0.3,-1.0
COc1cccc(/C=c2\s/c(=C/C(=O)c3ccc(C)cc3)[nH]c2=O)c1OC,-2.0,-26.4,0.0,i,-28.3,5.5
O=C(COC(=O)CCCN1C(=O)c2ccccc2C1=O)Nc1cc(Cl)cc(Cl)c1,-1.3,1.2,1.7,i,4.2,3.2

# Assay outcomes: PubChem BioAssay, several laboratories
